In ChEMBL document CHEMBL1126653, “Structure-function studies of amphiphilic antibacterial peptides” (1993):
Values after ≈ are worked out from the molar mass of the structure shown. Peptide text beside a SMILES is read from it.

Assays:
Pseudomonas aeruginosa [1] = assay: Compound tested for the antimicrobial activity against Pseudomonas aeruginosa strain 9; format: functional
In short: (§1)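 Microbroth dilution in Tryptic Soy Broth; inoculum 5×10^5 CFU/mL; plates incubated at 37 °C for 18-20 h; value reported as minimal inhibitory concentration (µg/mL).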

Proteus mirabilis = assay: Compound tested for the antimicrobial activity against Proteus mirabilis; format: functional; in short: as §1
Pseudomonas aeruginosa [2] = assay: Compound tested for the antimicrobial activity against Pseudomonas aeruginosa strain 10; format: functional; in short: as §1
Pseudomonas aeruginosa [3] = assay: Compound tested for the antimicrobial activity against Pseudomonas aeruginosa strain 7; format: functional; in short: as §1
[4] = system: Salmonella enterica subsp. enterica serovar Anatum; assay: Compound tested for the antimicrobial activity against S. a natum; format: functional, salmoneila anatum; in short: as §1
Pseudomonas aeruginosa [5] = assay: Compound tested for in vitro susceptibility against ATCC strain 27853 of Pseudomonas aeruginosa; format: functional; details: ATCC 27853; in short: as §1
Staphylococcus aureus [6] = assay: Compound tested for the activity against Staphylococcus aureus strain 5; format: functional; in short: as §1
Pseudomonas aeruginosa [7] = assay: Compound tested for the antimicrobial activity against Pseudomonas aeruginosa strain ATCC 25916; format: functional; in short: as §1
Pseudomonas aeruginosa [8] = assay: Compound tested for the antimicrobial activity against Pseudomonas aeruginosa strain 6; format: functional; in short: as §1
Pseudomonas aeruginosa [9] = assay: Compound tested for the antimicrobial activity against Pseudomonas aeruginosa strain 3; format: functional; in short: as §1
Pseudomonas aeruginosa [10] = assay: Compound tested for the antimicrobial activity against Pseudomonas aeruginosa strain 2; format: functional; in short: as §1
Staphylococcus aureus [11] = assay: Compound tested for the activity against Staphylococcus aureus strain 1; format: functional; in short: as §1
Escherichia coli = assay: Compound tested for in vitro susceptibility against ATCC strain 25922 of Escherichia coli; format: functional; details: ATCC25922; in short: as §1
Staphylococcus aureus [12] = assay: Compound tested for the activity against Staphylococcus aureus strain 4; format: functional; in short: as §1
[13] = system: Acinetobacter calcoaceticus subsp. anitratus; assay: Compound tested for the antimicrobial activity against Acinetobacter anitratus; format: functional
In short: (§2)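 MIC by microbroth dilution in Tryptic Soy Broth; inoculum 5×10^5 CFU/mL; plates incubated 18-20 h at 37 °C; assay pH approximately 7.4.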

Shigella flexneri = assay: Compound tested for the antimicrobial activity against Shigella flexneri; format: functional; in short: as §2
Staphylococcus aureus [14] = assay: Compound tested for the activity against Staphylococcus aureus strain 8; format: functional; in short: as §1
Staphylococcus aureus [15] = assay: Compound tested for the activity against Staphylococcus aureus strain 7; format: functional; in short: as §1
Staphylococcus aureus [16] = assay: Compound tested for the activity against Staphylococcus aureus strain 10; format: functional; in short: as §1
Staphylococcus aureus [17] = assay: Compound tested for the activity against Staphylococcus aureus strain 6; format: functional; in short: as §1
Staphylococcus aureus [18] = assay: Compound tested for the activity against Staphylococcus aureus strain 2; format: functional; in short: as §1
Enterobacter cloacae [19] = assay: Compound tested for the antimicrobial activity against Enterobacter cloacae ROS; format: functional, enterobacter cloacaeros; in short: as §2
Staphylococcus aureus [20] = assay: Compound tested for the activity against Staphylococcus aureus strain 11; format: functional; in short: as §1
Klebsiella pneumoniae = assay: Compound tested for the antimicrobial activity against Klebsiella pneumoniae; format: functional; in short: as §2
Pseudomonas aeruginosa [21] = assay: Compound tested for the antimicrobial activity against Pseudomonas aeruginosa strain 5; format: functional; in short: as §1
Staphylococcus aureus [22] = assay: Compound tested for the activity against Staphylococcus aureus strain 3; format: functional; in short: as §1
Staphylococcus aureus [23] = assay: Compound tested for the activity against Staphylococcus aureus strain ATCC 28953; format: functional; in short: as §1
Enterobacter cloacae [24] = assay: Compound tested for the antimicrobial activity against Enterobacter cloacae; format: functional; in short: as §1
Pseudomonas aeruginosa [25] = assay: Compound tested for the antimicrobial activity against Pseudomonas aeruginosa strain 11; format: functional; in short: as §1
Staphylococcus aureus [26] = assay: Compound tested for in vitro susceptibility against ATCC strain 29213 of Staphylococcus aureus; format: functional; in short: as §1
Staphylococcus aureus [27] = assay: Compound tested for the activity against Staphylococcus aureus strain 9; format: functional; in short: as §1
Pseudomonas aeruginosa [28] = assay: Compound tested for the antimicrobial activity against Pseudomonas aeruginosa strain 4; format: functional; in short: as §1
Pseudomonas aeruginosa [29] = assay: Compound tested for the antimicrobial activity against Pseudomonas aeruginosa strain 1; format: functional; in short: as §1
Pseudomonas aeruginosa [30] = assay: Compound tested for the antimicrobial activity against Pseudomonas aeruginosa strain 8; format: functional; in short: as §1
[31] = Hemolytic activity towards human erythrocytes is evaluated for magainin 2 at peptide concentration of 25 ug/mL; format: functional
In short: (§3)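 Washed human erythrocytes from healthy volunteers (3 mL packed cells, PBS pH 7.4 washes, diluted to 20 mL) exposed to peptide in PBS at 25-200 µg/mL, 30 min at 37 °C; supernatant absorbance at 576 nm after centrifugation; 0.1% Triton X-100 taken as 100% hemolysis; duplicates.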

[32] = Hemolytic activity towards human erythrocytes is evaluated for magainin 2 at peptide concentration of 100 µg/mL; format: functional; in short: as §3
[33] = Hemolytic activity towards human erythrocytes is evaluated for magainin 2 at peptide concentration of 50 µg/mL; format: functional; in short: as §3
[34] = Hemolytic activity towards human erythrocytes is evaluated for magainin 2 at peptide concentration of 200 µg/mL; format: functional; in short: as §3
Staphylococcus aureus [35] = assay: Compound tested for the activity against strain of Staphylococcus aureus ATCC 28953; format: functional; in short: as §1

Compound | MIC (Pseudomonas aeruginosa [1]) [µg/mL] | MIC (Pseudomonas aeruginosa [2]) [µg/mL] | MIC (Pseudomonas aeruginosa [3]) [µg/mL] | MIC (Pseudomonas aeruginosa [5]) [µg/mL] | MIC (Staphylococcus aureus [6]) [µg/mL] | MIC (Pseudomonas aeruginosa [7]) [µg/mL] | MIC (Pseudomonas aeruginosa [8]) [µg/mL] | MIC (Pseudomonas aeruginosa [9]) [µg/mL] | MIC (Pseudomonas aeruginosa [10]) [µg/mL] | MIC (Staphylococcus aureus [11]) [µg/mL] | MIC (Escherichia coli) [µg/mL] | MIC (Staphylococcus aureus [12]) [µg/mL] | MIC (Staphylococcus aureus [14]) [µg/mL] | MIC (Staphylococcus aureus [15]) [µg/mL] | MIC (Staphylococcus aureus [16]) [µg/mL] | MIC (Staphylococcus aureus [17]) [µg/mL] | MIC (Staphylococcus aureus [18]) [µg/mL] | MIC (Staphylococcus aureus [20]) [µg/mL] | MIC (Pseudomonas aeruginosa [21]) [µg/mL] | MIC (Staphylococcus aureus [22]) [µg/mL] | also measured
CC(C)C[C@H](NC(=O)[C@H](CCCCN)NC(=O)[C@H](CC(C)C)NC(=O)[C@H](Cc1c[nH]c2ccccc12)NC(=O)[C@H](CCCCN)NC(=O)[C@@H](N)CCCCN)C(=O)N[C@@H](Cc1c[nH]c2ccccc12)C(=O)N[C@@H](CCCCN)C(=O)N[C@@H](C)C(=O)N[C@@H](Cc1c[nH]c2ccccc12)C(=O)O (H-KKWLKLWKAW-OH) | > 100 | 50 (≈ 36.1 µM) | 50 (≈ 36.1 µM) | 12.5 (≈ 9.01 µM) | > 100 | 25 (≈ 18 µM) | > 100 | 50 (≈ 36.1 µM) | 12.5 (≈ 9.01 µM) | > 100 | 25 (≈ 18 µM) | > 100 | > 100 | > 100 | > 100 | > 100 | > 100 | > 100 | 50 (≈ 36.1 µM) | > 100 | MIC (Proteus mirabilis): > 100 µg/mL; MIC [4]: 12.5 µg/mL (≈ 9.01 µM); MIC [13]: < 0.39 µg/mL; MIC (Shigella flexneri): < 0.39 µg/mL; MIC (Enterobacter cloacae [19]): 50 µg/mL (≈ 36.1 µM); MIC (Klebsiella pneumoniae): > 100 µg/mL; MIC (Staphylococcus aureus [23]): > 100 µg/mL; MIC (Enterobacter cloacae [24]): < 0.39 µg/mL; MIC (Pseudomonas aeruginosa [25]): 50 µg/mL (≈ 36.1 µM); MIC (Staphylococcus aureus [26]): 12.5 µg/mL (≈ 9.01 µM); MIC (Staphylococcus aureus [27]): > 100 µg/mL; MIC (Pseudomonas aeruginosa [28]): 50 µg/mL (≈ 36.1 µM); MIC (Pseudomonas aeruginosa [29]): 25 µg/mL (≈ 18 µM); MIC (Pseudomonas aeruginosa [30]): 50 µg/mL (≈ 36.1 µM)
CC(C)C[C@H](NC(=O)[C@H](C)NC(=O)[C@H](CCCCN)NC(=O)[C@H](C)NC(=O)[C@H](CC(C)C)NC(=O)[C@H](CCCCN)NC(=O)[C@H](C)NC(=O)[C@H](CC(C)C)NC(=O)[C@H](CCCCN)NC(=O)[C@H](C)NC(=O)[C@H](CC(C)C)NC(=O)[C@H](CCCCN)NC(=O)[C@H](CCCCN)NC(=O)[C@H](C)NC(=O)[C@H](CC(C)C)NC(=O)[C@@H](N)CCCCN)C(=O)O (H-KLAKKLAKLAKLAKAL-OH) | > 100 | > 100 | 6.25 (≈ 3.66 µM) | 3.12 (≈ 1.83 µM) | > 100 | 6.25 (≈ 3.66 µM) | > 100 | 3.12 (≈ 1.83 µM) | 6.25 (≈ 3.66 µM) | > 100 | 6.25 (≈ 3.66 µM) | > 100 | > 100 | > 100 | > 100 | > 100 | > 100 | > 100 | 6.25 (≈ 3.66 µM) | > 100 | MIC (Proteus mirabilis): > 100 µg/mL; MIC [4]: 25 µg/mL (≈ 14.6 µM); Hemolysis [31]: 1%; MIC [13]: 3.12 µg/mL (≈ 1.83 µM); MIC (Shigella flexneri): 25 µg/mL (≈ 14.6 µM); Hemolysis [32]: 1%; Hemolysis [33]: 1%; Hemolysis [34]: 2%; MIC (Enterobacter cloacae [19]): 12.5 µg/mL (≈ 7.32 µM); MIC (Klebsiella pneumoniae): 12.5 µg/mL (≈ 7.32 µM); MIC (Staphylococcus aureus [23]): > 100 µg/mL; MIC (Enterobacter cloacae [24]): 3.12 µg/mL (≈ 1.83 µM); MIC (Pseudomonas aeruginosa [25]): 6.25 µg/mL (≈ 3.66 µM); MIC (Staphylococcus aureus [26]): 12.5 µg/mL (≈ 7.32 µM); MIC (Staphylococcus aureus [27]): > 100 µg/mL; MIC (Pseudomonas aeruginosa [28]): 3.12 µg/mL (≈ 1.83 µM); MIC (Pseudomonas aeruginosa [29]): 3.12 µg/mL (≈ 1.83 µM); MIC (Pseudomonas aeruginosa [30]): 50 µg/mL (≈ 29.3 µM)
CC(C)C[C@H](NC(=O)[C@H](Cc1c[nH]c2ccccc12)NC(=O)[C@H](CCCCN)NC(=O)[C@H](CCCCN)NC(=O)[C@@H](N)Cc1c[nH]c2ccccc12)C(=O)N[C@@H](Cc1c[nH]c2ccccc12)C(=O)N[C@@H](C)C(=O)N[C@@H](CCCCN)C(=O)N[C@@H](Cc1c[nH]c2ccccc12)C(=O)O (H-WKKWLWAKW-OH) | > 100 | > 100 | 50 (≈ 37.5 µM) | 12.5 (≈ 9.39 µM) | 50 (≈ 37.5 µM) | 50 (≈ 37.5 µM) | > 100 | 50 (≈ 37.5 µM) | 12.5 (≈ 9.39 µM) | 50 (≈ 37.5 µM) | 50 (≈ 37.5 µM) | 50 (≈ 37.5 µM) | 50 (≈ 37.5 µM) | 25 (≈ 18.8 µM) | 50 (≈ 37.5 µM) | 50 (≈ 37.5 µM) | 25 (≈ 18.8 µM) | 50 (≈ 37.5 µM) | 50 (≈ 37.5 µM) | > 100 | Hemolysis [31]: 1%; Hemolysis [32]: 4%; Hemolysis [33]: 1%; Hemolysis [34]: 5%; MIC (Pseudomonas aeruginosa [25]): 50 µg/mL (≈ 37.5 µM); MIC (Staphylococcus aureus [26]): 25 µg/mL (≈ 18.8 µM); MIC (Staphylococcus aureus [27]): 50 µg/mL (≈ 37.5 µM); MIC (Pseudomonas aeruginosa [28]): 50 µg/mL (≈ 37.5 µM); MIC (Pseudomonas aeruginosa [29]): 50 µg/mL (≈ 37.5 µM); MIC (Staphylococcus aureus [35]): > 100 µg/mL; MIC (Pseudomonas aeruginosa [30]): 50 µg/mL (≈ 37.5 µM)
